According to ChEMBL document CHEMBL1137668, “Activities of several classes of acyclic nucleoside phosphonates against camelpox virus replication in different cell culture models” (Antimicrob Agents Chemother, 2007):

What was measured:
[1] = Selectivity index, ratio of CC50 for human PHK to EC50 for Camelpox virus CML14 infected in human PHK
Camelpox virus [2] = experiment: Antiviral activity against Camelpox virus CML14 infected in HEL299 cells assessed as inhibition of virus-induced cytopathic effect after 6 days by Giemsa staining; assay type: functional, organism-based; settings: CML14, HEL 299, 144 h
[3] = Selectivity index, ratio of CC50 for human PHK to EC50 for Camelpox virus CML1 infected in human PHK
Camelpox virus [4] = experiment: Antiviral activity against Camelpox virus CML14 infected in human PHK assessed as inhibition of virus-induced cytopathic effect after 6 days by Giemsa staining; assay type: functional, organism-based; settings: CML14, 144 h
Camelpox virus [5] = experiment: Antiviral activity against Camelpox virus CML1 infected in human PHK assessed as inhibition of virus-induced cytopathic effect after 6 days by Giemsa staining; assay type: functional, organism-based; settings: CML1, 144 h
Camelpox virus [6] = experiment: Antiviral activity against Camelpox virus CML1 infected in HEL299 cells assessed as inhibition of virus-induced cytopathic effect after 6 days by Giemsa staining; assay type: functional, organism-based; settings: CML1, HEL 299, 144 h
[7] = Cytotoxicity against human PHK after 4 days by Z1 Coulter counting analysis; settings: PHK cells
Summary of the method: (§1)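 Cell growth inhibition: HEL cells were seeded at 3.5 × 10³ per well and PHKs at 5 × 10³ per well. Serial dilutions were added in duplicate after 1 day (HEL) or 3 days (PHK). After 4 days with compound, cells were trypsinized and counted with a Coulter counter (8 μm lower limit). CC50 is the concentration reducing growth by 50%, mean ± SD of at least two experiments.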

[8] = Selectivity index, ratio of CC50 for HEL299 cells to EC50 for Camelpox virus CML1 infected in HEL299 cells; assay type: toxicity, cell-based, HEL 299; settings: human, HEL299 cells; read-out: Ratio CC50/IC50
[9] = Cytotoxicity against HEL299 cells after 4 days by Z1 Coulter counting analysis; assay type: cell-based, HEL 299; settings: human, HEL299 cells; summary of the method: as §1
[10] = Selectivity index, ratio of CC50 for HEL299 cells to EC50 for Camelpox virus CML14 infected in HEL299 cells; assay type: toxicity, cell-based, HEL 299; settings: human, HEL299 cells; read-out: Ratio CC50/IC50
Camelpox virus [11] = experiment: Antiviral activity against Camelpox virus CML1 infected in HEL299 cells assessed as reduction in viral titer after 6 days postinfection by virus yield reduction assay; assay type: functional; settings: HEL 299

SMILES	Ratio CC50/IC50 [1]	EC50 (Camelpox virus [2])	Ratio CC50/IC50 [3]	EC50 (Camelpox virus [4])	EC50 (Camelpox virus [5])	EC50 (Camelpox virus [6])	CC50 at 96 h [7]	selectivity ratio [8]	CC50 at 96 h [9]	selectivity ratio [10]	Activity (Camelpox virus [11])
Nc1cc(OCCOCP(=O)(O)O)nc(N)n1	0.1	> 189 µM	0.1	53.7 µM	49.2 µM	> 189 µM	4 µM	< 0.3	66 µM	< 0.3	–
Nc1nc(NCCP(=O)(O)O)c2ncn(CCOCP(=O)(O)O)c2n1	<0.5	> 127 µM	<0.5	> 127 µM	> 127 µM	> 127 µM	59 µM	< 0.3	43 µM	< 0.3	–
Nc1nc(NCCS(=O)(=O)O)c2ncn(CCOCP(=O)(O)O)c2n1	<1	> 126 µM	<1	> 126 µM	> 126 µM	> 126 µM	102 µM	< 2	258 µM	< 2	–
Nc1nc(Cl)c2ncn(CCOCP(=O)(O)O)c2n1	0.1	9.3 µM	0.2	15.9 µM	7.9 µM	6.9 µM	1 µM	1	8 µM	1	–
Nc1nc(N)c2ncn(CCOCP(=O)(O)O)c2n1 [PMEDAP]	0.1	> 173 µM	0.1	63.7 µM	93 µM	> 173 µM	8 µM	< 1	100 µM	< 1	–
Nc1ncnc2c1ncn2CCOCP(=O)(O)O [ADEFOVIR]	<0.4	> 183 µM	0.5	> 183 µM	162 µM	> 183 µM	76 µM	< 1	211 µM	< 1	–
Cc1nc(N)nc2c1ncn2CCOCP(=O)(O)O	0.4	> 174 µM	0.4	> 174 µM	> 174 µM	> 174 µM	> 70 µM	1	> 174 µM	–	–
C[C@@H](Cn1cnc2c(N)ncnc21)OCP(=O)(O)O	1	> 176 µM	1	> 176 µM	> 176 µM	> 176 µM	> 176 µM	1	> 176 µM	–	–
CC(C)CC(Nc1nc(N)nc2c1ncn2CCOCP(=O)(O)O)C(=O)O (racemic)	0.1	44.3 µM	0.1	87.4 µM	77.8 µM	53 µM	8 µM	0.2	12 µM	0.3	–
Nc1nc2c(ncn2CCOCP(=O)(O)O)c(=O)[nH]1 [GS-438]	0.1	5.5 µM	0.1	4.4 µM	2.9 µM	3.3 µM	0.3 µM	0.3	1 µM	0.2	–
Nc1nc(NC(CC(=O)O)C(=O)O)c2ncn(CCOCP(=O)(O)O)c2n1 (racemic)	<0.1	46 µM	<0.1	> 124 µM	> 124 µM	48.3 µM	16 µM	0.4	20 µM	0.4	–
Nc1nc(N(CC(=O)O)CC(=O)O)c2ncn(CCOCP(=O)(O)O)c2n1	1	> 124 µM	1	> 124 µM	> 124 µM	> 124 µM	> 124 µM	1	> 124 µM	–	–
Nc1nc(NCCC(=O)O)c2ncn(CCOCP(=O)(O)O)c2n1	<2	> 139 µM	<2	> 139 µM	> 139 µM	> 139 µM	258 µM	< 2	294 µM	< 2	–
C[C@@H](O)[C@H](Nc1nc(N)nc2c1ncn2CCOCP(=O)(O)O)C(=O)O	<0.2	112 µM	<0.2	> 128 µM	> 128 µM	112 µM	19 µM	0.3	39 µM	0.3	–
CN(C)c1ncnc2c1ncn2CCOCP(=O)(O)O	0.1	24.6 µM	0.1	10.9 µM	8.5 µM	29.4 µM	1 µM	1	22 µM	1	–
Nc1nc(NC(Cc2ccccc2)C(=O)O)c2ncn(CCOCP(=O)(O)O)c2n1 (racemic)	<0.2	> 115 µM	<0.2	> 115 µM	> 115 µM	> 115 µM	27 µM	< 1	101 µM	< 1	–
Nc1nc(NCS(=O)(=O)O)c2ncn(CCOCP(=O)(O)O)c2n1	0.03	1.9 µM	0.03	4.9 µM	3.7 µM	1.9 µM	0.1 µM	1	2 µM	1	–
NC1=NC(OC[C@@H]2CP(=O)(O)CO2)=CC(N)N1O (some centres undefined)	2	7.6 µM	3	18.4 µM	16.1 µM	5.2 µM	43 µM	28	147 µM	19	–
Nc1nc(NCCOCP(=O)(O)O)c2ncn(CCOCP(=O)(O)O)c2n1	–	> 118 µM	–	> 118 µM	> 118 µM	> 118 µM	–	–	–	–	–
Nc1nc(NC(CO)C(=O)O)c2ncn(CCOCP(=O)(O)O)c2n1 (racemic)	0.03	55.7 µM	0.03	93.4 µM	81.8 µM	54.5 µM	2 µM	0.1	3 µM	0.1	–
Nc1nc(N)c(Br)c(OCCOCP(=O)(O)O)n1	–	> 156 µM	–	> 156 µM	> 156 µM	> 156 µM	–	< 0.3	52 µM	< 0.3	–
CC(C)(C)C(=O)OCOP(=O)(COC(CO)Cn1cnc(N)nc1=O)OCOC(=O)C(C)(C)C (centres undefined)	4	0.02 µM	2	0.3 µM	0.6 µM	0.02 µM	1 µM	250	5 µM	250	Dose-dependent effect
CC(O)C(Nc1nc(N)nc2c1ncn2CCOCP(=O)(O)O)C(=O)O (racemic)	0.03	29 µM	0.04	71.5 µM	47.7 µM	44.1 µM	2 µM	0.2	9 µM	0.3	–
C[C@H](O)[C@H](Nc1nc(N)nc2c1ncn2CCOCP(=O)(O)O)C(=O)O	<0.1	71.6 µM	<0.1	> 128 µM	> 128 µM	63 µM	> 16 µM	1	56 µM	1	–
Nc1nc(NCCCC(=O)O)c2ncn(CCOCP(=O)(O)O)c2n1	1	> 134 µM	1	> 134 µM	> 134 µM	> 134 µM	> 134 µM	< 2	282 µM	< 2	–
